Source: PubChem BioAssay
EBI2 antag: blocks human EBI2 receptor beta-arrestin signaling | EBI2 beta-arrestin recruitment, luminescence, 7a,25-OHC stimulated | actives 0.81% (n = 360,000) | inhibition, % at 5 µM | P32249; in the data active = inhibition above about 38%;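 note: enzyme fragment complementation signal reports receptor beta-arrestin coupling in cells; 0% = agonist plus DMSO wells and 100% = wells without agonist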
APJ antagonist: antagonists of human APJ apelin receptor. P35414. CHO-K1 APJ beta-arrestin complementation, luminescence. inhibition, % at 20 µM. actives 0.32% (n = 330,000);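 active = inhibition above about 40% at 20 µM, limit read from the data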;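 note: cells challenged with 10 nM apelin-13 agonist together with compound; plate controls were apelin-13 plus DMSO wells for no effect and DMSO wells lacking apelin-13 for full effect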
CXCR6 block: inhibitors of human CXCR6 receptor | CHO-K1 PathHunter CXCR6 beta-arrestin, luminescence | actives 0.36% (n = 360,000) | AID 602244 | O00574 | inhibition, % at 20 µM; in the data active = inhibition above about 34%, passing the limit was not always enough;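 note: antagonist mode with CXCL16 agonist at 10 nM final; 0% = 10 nM CXCL16 with DMSO and 100% = unstimulated wells without agonist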
CCR6 antagonist: CCR6 (human) receptor antagonism | P51684 | CHO-K1 CCR6 PathHunter beta-arrestin, luminescence, CCL20-stimulated | inhibition, % at 20 µM | actives 0.49% (n = 340,000);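 active = compounds whose inhibition of the agonist-driven luminescence signal at 20 µM reaches about 50%, limit read from the data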;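 note: cells stimulated with CCL20 at 14 nM final; plate controls were DMSO with CCL20 for no effect and DMSO without agonist for full effect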
Target sequence (P51684 whole entry, looked up): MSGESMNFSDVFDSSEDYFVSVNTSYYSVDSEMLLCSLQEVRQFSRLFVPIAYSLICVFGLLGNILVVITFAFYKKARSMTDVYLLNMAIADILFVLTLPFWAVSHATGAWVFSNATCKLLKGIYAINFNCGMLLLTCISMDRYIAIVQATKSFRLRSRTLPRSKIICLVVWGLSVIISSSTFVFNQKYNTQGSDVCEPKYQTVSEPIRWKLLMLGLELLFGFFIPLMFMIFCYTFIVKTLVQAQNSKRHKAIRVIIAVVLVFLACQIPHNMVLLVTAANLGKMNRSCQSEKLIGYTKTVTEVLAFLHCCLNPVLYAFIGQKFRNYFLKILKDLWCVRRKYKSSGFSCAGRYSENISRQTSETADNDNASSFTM
APJ ag: agonists of human APJ apelin receptor; activation, % at 20 µM; P35414; CHO-K1 APJ PathHunter beta-arrestin, luminescence; 0% DMSO wells, 100% apelin; AID 2520; actives 0.11% (n = 330,000);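 active = activation more than six SD over the plate average, tested at 20 µM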;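 note: 0% = DMSO alone and 100% = apelin-13 at 10 nM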
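Test system: CHO-K1 APJ beta-arrestin complementation cell line. Amount: cell density 1000 per well. Controls: DMSO negative, 10 nM Apelin-13 positive. Signal: luminescent beta-gal fragment complementation, chemiluminescent substrate. Read-out basis: agonist-driven arrestin binding to APJ. Timing: compound stimulation 90 min at 25 °C, detection 60 min.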
The depositor's hits bear a star; x = no result given. An excerpt weighted towards active compounds, which were near 1.5% of everything screened.

SMILES | EBI2 antag | APJ antagonist | CXCR6 block | CCR6 antagonist | APJ ag
CCc1ccc(NC(=O)c2ccc3c(c2)C(=O)N(Cc2ccco2)C3=O)cc1 | 84* | 7 | 7 | 4 | -3
COc1cc(/C=C2/C(=O)NN(c3cccc(F)c3)C2=O)ccc1OC(=O)c1ccco1 | -20 | -1 | 40* | 0 | -3
CN1CCN(C(=O)c2cc(=O)c3cc(Cl)ccc3o2)CC1 | 38 | 9 | 5 | 2 | -3
CC1=CC(=O)C(Sc2ccc(C)cc2)=CC1=O | 35 | x | 92* | x | x
O=C(NCc1ccc2c(c1)OCO2)C1CCN(S(=O)(=O)c2cccs2)CC1 | 10 | -5 | -3 | 5 | -2
COC(=O)C1NN=C(C(=O)c2ccccc2)C1c1ccccc1 (stereo unspecified) | -3 | 19 | -3 | 13 | -2
CCCN(CCC)Cc1cc(=O)oc2cc(OC)ccc12 | 5 | x | -6 | x | x
Cc1ccc(S(=O)(=O)N2C3CC(c4ccccc4)N(S(=O)(=O)c4ccccc4Cl)CC3C(=O)C[C@H]2c2ccccc2)cc1 (stereo partly specified) | 10 | x | x | x | x
N#CC1C(=O)NC(c2ccccc2)=CC1c1ccccc1 (stereo unspecified) | -16 | x | 22 | 52* | x
CCOC(=O)c1c(NC(=O)C(NCCN(C)C)c2ccccc2)sc2c1CCCC2 (stereo unspecified) | -26 | 35 | 31 | 54* | -7
O=C(N/N=C(\c1ccccc1)c1cccnc1)c1ccc(O)cc1 | -6 | 1 | 1 | 12 | -3
O=[N+]([O-])c1cc2cccnc2c2ncccc12 | 14 | -5 | 10 | -6 | 0
CN1CCN(c2ccccc2NC(=O)c2ccc(-c3cccc(Cl)c3)o2)CC1 | 19 | 11 | -10 | 55* | -5
CC(=NNc1nc2ccccc2s1)c1ccncn1 | 55* | x | 45* | 54* | x
Cc1cc(C(=O)N/N=C/c2cc(N=Nc3ccccc3)ccc2O)n[nH]1 | 9 | x | 16 | 61* | x
COc1ccc(C(=O)/C=C/c2cc(OC)c(O)c(OC)c2)c(F)c1 | 11 | -4 | 21 | 51* | -1
Cc1ccc(/C=C/C(=O)OCC(=O)NCc2cccs2)o1 | -1 | 0 | -4 | 12 | -5
Oc1c(Br)cc(Br)c2cccnc12 | 14 | x | 31 | 56* | x
C=CCc1cccc(CNn2cnnc2)c1O | -5 | 16 | 62* | 20 | -4
COc1ccc(NC(=O)C2CCCN2C(=O)Nc2ccccc2)cc1OC (stereo unspecified) | -8 | -1 | -4 | 1 | -8
O=C(Nc1ccc(OC(F)F)cc1)c1cc(S(=O)(=O)N2CCOCC2)ccc1N1CCCC1 | 0 | x | 8 | 1 | x
C[C@H](NC(=O)[C@@H]1CSC2c3ccccc3C(=O)N21)C(=O)NCc1c(F)cccc1Cl (stereo partly specified) | -21 | 16 | 0 | 11 | -3
CC(C)C[C@@H](CN1CCCC1CN1C(=S)NC[C@@H]1Cc1ccc(O)cc1)N1C[C@H](Cc2ccccc2)N(CCc2ccccc2)C1=S (stereo partly specified) | 29 | x | 11 | 9 | x
O=C(N/N=C/c1cc(Cl)cc(Cl)c1O)c1ccncc1 | 68* | -9 | 3 | -14 | 0
O=C(OCn1ncc(Br)c(Br)c1=O)c1ccc(F)cc1 | 50* | 21 | 47* | 44 | -1
SMILES | EBI2 antag | APJ antagonist | CXCR6 block | CCR6 antagonist | APJ ag
CCC(C)Sc1cc(-c2nc3ccc(C)cn3c2NCc2ccccc2)ccc1OC (stereo unspecified) | -16 | x | 36 | 44 | x
Nc1ccc(C(=O)N/N=C\c2cc(N=Nc3cccc4ccccc34)ccc2O)cc1 | 10 | 31 | 28 | 59* | -5
O=c1[nH]c2ccc(Br)cc2o1 | 6 | x | -1 | 7 | x
Cc1cc(C)n(-c2nc(SCC(=O)O)c3c4c(sc3n2)COC(C)(C)C4)n1 | 18 | -8 | -5 | 10 | 0
COc1cc(/C=C2\SC(=S)N(Nc3ccccc3)C2=O)cc(OC)c1OC | 11 | -9 | 0 | 51* | 1
Oc1c(Cl)cc(CN2CCCCC2)c2cccnc12 | 5 | 25 | 49* | x | -8
O=C1NN(c2cccc(Br)c2)C(=O)/C1=C\c1ccc(O)cc1 | 2 | 23 | 3 | 27 | -7
CN(C)c1c([N+](=O)[O-])cc(N2C(=O)C=CC2=O)cc1[N+](=O)[O-] | 3 | x | 75* | x | x
Cc1nnc(SCc2nnc(-c3cccs3)o2)n1Cc1ccccc1 | -11 | -5 | 10 | 2 | -1
CCCN1C(=O)/C(=C2\SC(=S)N(c3c(C)n(C)n(-c4ccccc4)c3=O)C2=O)c2ccccc21 | x | -2 | x | 51* | 1
Cc1ccc(OCC(=O)N2CCCCCCC2)cc1 | 7 | 1 | -12 | -4 | -4
O=C(O)c1ccc(N=Nc2c(O)ccc3ncccc23)cc1 | 12 | 36 | 37 | 48 | -8
COc1ccccc1C(=O)NCC(=O)N1CC=C(c2ccccc2)CC1 | 6 | 4 | -5 | 13 | -7
CCCCCCN1C=C/C(=C\C=C(C#N)C#N)c2ccccc21 | 38 | 65* | 61* | 77* | -7
O=C(N/N=C/c1cn(-c2ccccc2)nc1-c1cccs1)c1ccncc1 | 8 | -14 | 8 | 53* | 0
O=C(c1ccccc1)c1cc(Cl)ccc1N1C(=O)C=CC1=O | -7 | x | 61* | 106* | x
COC(=O)CC(NC(=O)c1cccs1)c1ccc(OC)c(OC)c1 (stereo unspecified) | -4 | -12 | 4 | -5 | -4
CCN(C(=S)Nc1cccc2ccccc12)c1ccccc1 | -11 | x | -1 | x | x
COc1ccc(OC(=O)N2C/C(=C/c3ccccc3)C(=O)/C(=C\c3ccccc3)C2)cc1 | 56* | x | 13 | 29 | x
COc1ccccc1NS(=O)(=O)c1cc([N+](=O)[O-])ccc1N/N=C/c1sc(N2CCOCC2)nc1-c1ccccc1 | 27 | x | 44* | 63* | x
COc1cc(/C=C2\SC(=S)N(NC(=O)c3ccncc3)C2=O)ccc1O | 13 | 34 | 34 | 53* | -6
NC(=S)N/N=C/c1ccc(C23CC4CC(CC(C4)C2)C3)cc1 | x | 29 | x | 66* | -6
Cc1ccc(C(=O)N2CCN(S(=O)(=O)N3CCCCCC3)CC2)cc1 | 31 | 7 | 2 | 10 | 0
CC(=O)Nc1ccc(C(=O)OCC(=O)c2ccc(C)c([N+](=O)[O-])c2)cc1 | -6 | 10 | -5 | 23 | -5
Cc1cc(C)cc(N2CC(C)Cn3c2nc2c3c(=O)[nH]c(=O)n2C)c1 (stereo unspecified) | -1 | 23 | 3 | -1 | -4
CCn1c([N+](=O)[O-])nc2c1c(=O)[nH]c(=O)n2C | -17 | x | -11 | -31 | x
O=C1C(Cl)=C(Nc2ccc3cn[nH]c3c2)C(=O)c2ccccc21 | 42 | x | 56* | 78* | x
